Values after ≈ are worked out from the molar mass of the structure shown.
System: not listed separately
Assay: Selectivity index, ratio of IC50 for African green monkey Vero cells to MIC for Mycobacterium tuberculosis H37Rv
Assay type: toxicity, cell-based
Settings: read-out: Selectivity Index
Outline: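 SI = Vero IC50 / H37Rv MIC. Vero cytotoxicity by MTT: subcultured cells exposed 72 h to 125, 62.5, 31.25 μg/ml; MTT added 4 h, formazan dissolved in DMSO. MIC by REMA: H37Rv in 7H9 broth, 1.56–50 μg/ml serial dilutions, 7 days then resazurin 1 day, visual colour read.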

SMILES	selectivity ratio
O=C(/C=C/c1ccccc1)Nc1ccc(N2CCN(C(=O)c3ccccc3C(F)(F)F)CC2)c(F)c1	> 40
O=C(/C=C/c1ccc([N+](=O)[O-])cc1)Nc1ccc(N2CCN(C(=O)c3ccc(F)cc3)CC2)cc1	> 10
O=C(/C=C/c1ccc([N+](=O)[O-])cc1)Nc1ccc(N2CCN(C(=O)c3ccncc3)CC2)c(F)c1	> 10
CN1CCN(c2ccc(NC(=O)/C=C/c3ccccc3)cc2)CC1	> 10
CCN1CCN(c2ccc(NC(=O)/C=C/c3ccccc3)cc2F)CC1	> 10

System: Vero
Assay: Cytotoxicity against African green monkey Vero cells after 72 hrs by MTT assay
Assay type: cell-based
Settings: Chlorocebus sabaeus
Outline: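 Vero cells subcultured, then exposed to compound at 125, 62.5 and 31.25 μg/ml for 72 h. MTT added for a further 4 h; formazan dissolved in DMSO. Viability read from tetrazolium-to-formazan conversion and reported as IC50.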

SMILES	IC50 [µg/mL]
O=C(/C=C/c1ccccc1)Nc1ccc(N2CCN(C(=O)c3ccccc3C(F)(F)F)CC2)c(F)c1	> 125
O=C(/C=C/c1ccc([N+](=O)[O-])cc1)Nc1ccc(N2CCN(C(=O)c3ccc(F)cc3)CC2)cc1	> 125
O=C(/C=C/c1ccc([N+](=O)[O-])cc1)Nc1ccc(N2CCN(C(=O)c3ccncc3)CC2)c(F)c1	> 125
CN1CCN(c2ccc(NC(=O)/C=C/c3ccccc3)cc2)CC1	> 125
CCN1CCN(c2ccc(NC(=O)/C=C/c3ccccc3)cc2F)CC1	> 125

System: Mycobacterium tuberculosis
Assay: Antitubercular activity against Mycobacterium tuberculosis H37Rv after 7 days by resazurin microtitre assay
Assay type: functional
Settings: 168 h
Outline: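 M. tb H37Rv in Middlebrook 7H9 broth; compounds dissolved in DMSO (2 mg/ml stock), serially diluted in 96-well plate to 1.56–50 μg/ml, 100 μl cell suspension per well. After 7 days, 0.02% w/v resazurin added, incubated 1 more day; MIC = lowest concentration preventing blue-to-pink colour change (>90% inhibition), read visually. Isoniazid reference.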

SMILES	MIC90 [µg/mL]
O=C(/C=C/c1ccccc1)Nc1ccc(N2CCN(C(=O)c3cc(Cl)cc(Cl)c3)CC2)c(F)c1	12.5 (≈ 25.1 µM)
O=C(/C=C/c1ccccc1)Nc1ccc(N2CCN(C(=O)c3ccc([N+](=O)[O-])cc3)CC2)cc1	> 50
O=C(/C=C/c1ccccc1)Nc1ccc(N2CCN(C(=O)c3ccc(F)cc3)CC2)c(F)c1	> 50
O=C(/C=C/c1ccccc1)Nc1ccc(N2CCN(C(=O)c3ccccc3C(F)(F)F)CC2)c(F)c1	3.12 (≈ 6.28 µM)
O=C(/C=C/c1ccccc1)Nc1ccc(N2CCN(C(=O)c3ccc([N+](=O)[O-])cc3)CC2)c(F)c1	12.5 (≈ 26.3 µM)
O=C(/C=C/c1ccc([N+](=O)[O-])cc1)Nc1ccc(N2CCN(C(=O)c3ccc(F)cc3)CC2)cc1	12.5 (≈ 26.3 µM)
O=C(/C=C/c1ccc([N+](=O)[O-])cc1)Nc1ccc(N2CCN(C(=O)c3cc(Cl)cc(Cl)c3)CC2)cc1	> 50
O=C(/C=C/c1ccc([N+](=O)[O-])cc1)Nc1ccc(N2CCN(C(=O)c3ccccc3C(F)(F)F)CC2)cc1	> 50
O=C(/C=C/c1ccc([N+](=O)[O-])cc1)Nc1ccc(N2CCN(C(=O)c3ccc([N+](=O)[O-])cc3)CC2)cc1	> 50
O=C(/C=C/c1ccc([N+](=O)[O-])cc1)Nc1ccc(N2CCN(C(=O)c3ccc(F)cc3)CC2)c(F)c1	12.5 (≈ 25.4 µM)
O=C(/C=C/c1ccc([N+](=O)[O-])cc1)Nc1ccc(N2CCN(C(=O)c3cc(Cl)cc(Cl)c3)CC2)c(F)c1	12.5 (≈ 23 µM)
O=C(/C=C/c1ccc([N+](=O)[O-])cc1)Nc1ccc(N2CCN(C(=O)c3ccccc3C(F)(F)F)CC2)c(F)c1	> 50
O=C(/C=C/c1ccc([N+](=O)[O-])cc1)Nc1ccc(N2CCN(C(=O)c3ccc([N+](=O)[O-])cc3)CC2)c(F)c1	> 50
O=C(/C=C/c1ccccc1)Nc1ccc(N2CCN(C(=O)c3ccncc3)CC2)cc1	50 (≈ 121 µM)
O=C(/C=C/c1ccccc1)Nc1ccc(N2CCN(C(=O)c3ccncc3)CC2)c(F)c1	> 50
O=C(/C=C/c1ccc([N+](=O)[O-])cc1)Nc1ccc(N2CCN(C(=O)c3ccncc3)CC2)cc1	> 50
O=C(/C=C/c1ccc([N+](=O)[O-])cc1)Nc1ccc(N2CCN(C(=O)c3ccncc3)CC2)c(F)c1	12.5 (≈ 26.3 µM)
CCN1CCN(c2ccc(NC(=O)/C=C/c3ccc([N+](=O)[O-])cc3)cc2)CC1	12.5 (≈ 32.9 µM)
O=C(/C=C/c1ccc([N+](=O)[O-])cc1)Nc1ccc(N2CCN(c3ccccn3)CC2)cc1	> 50
CC(C)(C)OC(=O)N1CCN(c2ccc(NC(=O)/C=C/c3ccc([N+](=O)[O-])cc3)cc2)CC1	12.5 (≈ 27.6 µM)
CN1CCN(c2ccc(NC(=O)/C=C/c3ccc([N+](=O)[O-])cc3)cc2F)CC1	25 (≈ 65 µM)
CCN1CCN(c2ccc(NC(=O)/C=C/c3ccc([N+](=O)[O-])cc3)cc2F)CC1	> 50
O=C(/C=C/c1ccc([N+](=O)[O-])cc1)Nc1ccc(N2CCN(c3ccccn3)CC2)c(F)c1	> 50
CC(C)(C)OC(=O)N1CCN(c2ccc(NC(=O)/C=C/c3ccc([N+](=O)[O-])cc3)cc2F)CC1	50 (≈ 106 µM)
O=C(/C=C/c1ccccc1)Nc1ccc(N2CCNCC2)cc1	12.5 (≈ 40.7 µM)
O=C(/C=C/c1ccccc1)Nc1ccc(N2CCNCC2)c(F)c1	25 (≈ 76.8 µM)
O=C(/C=C/c1ccc([N+](=O)[O-])cc1)Nc1ccc(N2CCNCC2)cc1	50 (≈ 142 µM)

SMILES	MIC90 [µg/mL]
O=C(/C=C/c1ccc([N+](=O)[O-])cc1)Nc1ccc(N2CCNCC2)c(F)c1	12.5 (≈ 33.7 µM)
COC(=O)N1CCN(c2ccc(NC(=O)/C=C/c3ccccc3)cc2)CC1	> 50
CCOC(=O)N1CCN(c2ccc(NC(=O)/C=C/c3ccccc3)cc2)CC1	> 50
O=C(/C=C/c1ccccc1)Nc1ccc(N2CCN(C(=O)Oc3ccccc3)CC2)cc1	> 50
COC(=O)N1CCN(c2ccc(NC(=O)/C=C/c3ccccc3)cc2F)CC1	> 50
CCOC(=O)N1CCN(c2ccc(NC(=O)/C=C/c3ccccc3)cc2F)CC1	> 50
O=C(/C=C/c1ccccc1)Nc1ccc(N2CCN(C(=O)Oc3ccccc3)CC2)c(F)c1	> 50
COC(=O)N1CCN(c2ccc(NC(=O)/C=C/c3ccc([N+](=O)[O-])cc3)cc2)CC1	> 50
CCOC(=O)N1CCN(c2ccc(NC(=O)/C=C/c3ccc([N+](=O)[O-])cc3)cc2)CC1	> 50
O=C(/C=C/c1ccc([N+](=O)[O-])cc1)Nc1ccc(N2CCN(C(=O)Oc3ccccc3)CC2)cc1	> 50
COC(=O)N1CCN(c2ccc(NC(=O)/C=C/c3ccc([N+](=O)[O-])cc3)cc2F)CC1	> 50
CCOC(=O)N1CCN(c2ccc(NC(=O)/C=C/c3ccc([N+](=O)[O-])cc3)cc2F)CC1	> 50
O=C(/C=C/c1ccc([N+](=O)[O-])cc1)Nc1ccc(N2CCN(C(=O)Oc3ccccc3)CC2)c(F)c1	> 50
O=C(/C=C/c1ccccc1)Nc1ccc(N2CCN(C(=O)c3ccc(F)cc3)CC2)cc1	25 (≈ 58.2 µM)
O=C(/C=C/c1ccccc1)Nc1ccc(N2CCN(C(=O)c3cc(Cl)cc(Cl)c3)CC2)cc1	> 50
O=C(/C=C/c1ccccc1)Nc1ccc(N2CCN(C(=O)c3ccccc3C(F)(F)F)CC2)cc1	50 (≈ 104 µM)
CN1CCN(c2ccc(NC(=O)/C=C/c3ccccc3)cc2)CC1	6.25 (≈ 19.4 µM)
CCN1CCN(c2ccc(NC(=O)/C=C/c3ccccc3)cc2)CC1	12.5 (≈ 37.3 µM)
O=C(/C=C/c1ccccc1)Nc1ccc(N2CCN(c3ccccn3)CC2)cc1	> 50
CC(C)(C)OC(=O)N1CCN(c2ccc(NC(=O)/C=C/c3ccccc3)cc2)CC1	12.5 (≈ 30.7 µM)
CN1CCN(c2ccc(NC(=O)/C=C/c3ccccc3)cc2F)CC1	25 (≈ 73.7 µM)
CCN1CCN(c2ccc(NC(=O)/C=C/c3ccccc3)cc2F)CC1	12.5 (≈ 35.4 µM)
O=C(/C=C/c1ccccc1)Nc1ccc(N2CCN(c3ccccn3)CC2)c(F)c1	> 50
CC(C)(C)OC(=O)N1CCN(c2ccc(NC(=O)/C=C/c3ccccc3)cc2F)CC1	50 (≈ 118 µM)
CN1CCN(c2ccc(NC(=O)/C=C/c3ccc([N+](=O)[O-])cc3)cc2)CC1	12.5 (≈ 34.1 µM)
NNC(=O)c1ccncc1 [ISONIAZID]	0.39 (≈ 2.84 µM)

Source: ChEMBL document CHEMBL3124771, “Design, synthesis and antitubercular evaluation of novel series of N-[4-(piperazin-1-yl)phenyl]cinnamamide derivatives” (Eur J Med Chem, 2014)
